The values below come from ChEMBL document CHEMBL1821568, “Conjugates of 3α-methoxyserrat-14-en-21β-ol (PJ-1) and 3β-methoxyserrat-14-en-21β-ol (PJ-2) as cancer chemopreventive agents” (Eur J Med Chem, 2011).

Series [1] deals with Raji. Briefly: Inhibition of TPA-induced EBV-early antigen activation in human Raji cells assessed as EA activation at 1000 molar ratio after 48 hrs relative to control. The format is cell-based. The settings on record: human gammaherpesvirus 4. Also on record: scale not given: the % may be the effect or the level left. Summed up: (§1)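 Raji cells (non-producer sub-line, spontaneous EA under 0.1%) at 1×10^6/mL, incubated 37 °C for 48 h with n-butyric acid (4 mmol), TPA (32 pmol in DMSO) and compound in DMSO. Dose expressed as mol ratio to TPA (1000, 500, 100, 10). EA-positive cells were detected by indirect immunofluorescence with NPC patient serum, at least 500 cells counted. Assays were run in triplicate. Results are relative to butyrate+TPA control (100%). IC50 given in nM.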

Series [2] has as its system Raji. Nature of the series: Inhibition of TPA-induced EBV-early antigen activation in human Raji cells assessed as EA activation at 500 molar ratio after 48 hrs relative to control. The format is cell-based. The settings on record: human gammaherpesvirus 4. Set-up: scale not given: the % may be the effect or the level left. An outline of the steps:
as §1

Series [3] concerns Raji. Nature of the series: Inhibition of TPA-induced EBV-early antigen activation in human Raji cells assessed as EA activation at 100 molar ratio after 48 hrs relative to control. The settings on record: human gammaherpesvirus 4. The series is classed as cell-based. Summed up: as §1
Series [4] relates to Raji. Briefly: Inhibition of TPA-induced EBV-early antigen activation in human Raji cells assessed as EA activation at 10 molar ratio after 48 hrs relative to control. The format is cell-based. Also on record: scale not given: the % may be the effect or the level left. As to conditions: human gammaherpesvirus 4. Summed up:
as §1

Series [5] is described as follows: Cytotoxicity against human Raji cells carrying EBV genome assessed as cell viability at 1000 molar ratio by trypan blue staining method. The series is classed as cell-based. As to conditions: read-out: Activity. Summed up: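 Raji cells (EBV genome-carrying, in RPMI-1640 with 10% FBS) at 1×10^6/mL, incubated 48 h at 37 °C with n-butyric acid (4 mmol), TPA (32 pmol) and test compound in DMSO. Viability scored by Trypan Blue staining. Molar ratio means mol of compound per mol of TPA (32 pmol).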

Series [6] is described as follows: Inhibition of TPA-induced EBV-early antigen activation in human Raji cells assessed as EA activation after 48 hrs. The series is classed as cell-based, human gammaherpesvirus 4. Summed up:
as §1

The subject of series [7] is Mus musculus. Nature of the series: Inhibition of DMBA-induced and TPA-promoted carcinogenesis in ICR mouse assessed as reduction of mouse bearing papillomas at 85 nmol administered 1 hr before TPA treatment measured after 10 to 15 weeks. The series is classed as functional. Summed up: (§2)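 Female SPF ICR mice, 6 weeks old, 15 per group, backs shaved. Initiation was one topical dose of DMBA (390 nmol) in acetone 0.1 mL. Promotion was TPA (1.7 nmol) twice weekly, with compound given topically at 85 nmol. Papilloma incidence and papillomas per mouse were followed to week 20, and tumor length and width were recorded. Significance was set at P<0.05 versus the DMBA/TPA control.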

Series [8] concerns Mus musculus. Nature of the series: Inhibition of DMBA-induced and TPA-promoted carcinogenesis in ICR mouse assessed as reduction of mouse bearing papillomas at 85 nmol administered 1 hr before TPA treatment measured after 20 weeks. The series is classed as functional. Summed up:
as §2

The subject of series [9] is Mus musculus. Nature of the series: Inhibition of DMBA-induced and TPA-promoted carcinogenesis in ICR mouse assessed as reduction of mouse bearing papillomas length at 85 nmol administered 1 hr before TPA treatment measured after 20 weeks. The format is functional. An outline of the steps: as §2
Series [10] concerns Mus musculus. Briefly: Inhibition of DMBA-induced and TPA-promoted carcinogenesis in ICR mouse assessed as reduction of mouse bearing papillomas width at 85 nmol administered 1 hr before TPA treatment measured after 20 weeks. The format is functional. Summed up:
as §2

The species entered for series [11] is Mus musculus. Nature of the series: Toxicity in ICR mouse assessed as change in body weight at 85 nmol. The format is organism-based. The settings on record: in vivo.
For series [12], the species on record is Mus musculus. Nature of the series: Toxicity in ICR mouse assessed as lesional damage at 85 nmol. The format is organism-based. The settings on record: in vivo.
Series [13] concerns Mus musculus. Nature of the series: Toxicity in ICR mouse assessed as edema at 85 nmol. The series is classed as organism-based. As to conditions: in vivo.
The species named for series [14] is Mus musculus. Briefly: Toxicity in ICR mouse assessed as erosion at 85 nmol. The format is organism-based. The settings on record: in vivo.
Series [15] is filed under the species Mus musculus. Nature of the series: Toxicity in ICR mouse assessed as ulcer at 85 nmol. The series is classed as organism-based. The settings on record: in vivo.

pIC50: −log10 of the molar value.

On to `CO[C@@H]1CC[C@@]2(C)[C@@H](CC[C@@]3(C)C[C@]45CC[C@@H]6C(C)(C)[C@H](OC(=O)CC(C)(C)C(=O)O)CC[C@@]6(C)[C@@]4(CC[C@@H]32)O5)C1(C)C`, for which the Activity was 0% in [1]; 26.6% in series [2]; 89.6% in series [4]; 18 mm in series [9]; 17 mm in series [10]; “Non-toxic” in series [11]. For the same compound, the Activity entry in series [12], in [13], in [14] and in series [15] was “Non-toxic” throughout. Also, the EA activation relative to control in series [3] amounted to 68.4%. The viability at 1000 molar ratio in series [5] is 60%. Besides, in series [6], the pIC50 was 6.64. The entries for the “inhibition (INH)” value in series [7] and in series [8] were 26.6% and 93.3%, respectively.
